# Results published in PMC9126795 (eBioMedicine, 2022).
# Like-named read-outs stand apart in the source and are kept apart here.
# Type: in vivo, human
# Outline: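 Cirrhosis patients (3 per dose level) received a single 4 h IV infusion on Day −7 before the first cycle. Cmax, Tmax, t1/2 and AUC were derived by non-compartmental analysis, with the last concentration extrapolated assuming constant elimination.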
substance,measurement,setting,value
PRI-724,PRI-724 AUC 0-24h,"140 mg/m^2/4h, Max",4660 ng·h/mL
same,PRI-724 Cmax,"140 mg/m^2/4h, Max",1520 ng/mL
same,PRI-724 Tmax,"140 mg/m^2/4h, Max",4 h
same,PRI-724 AUC 0-24h,"140 mg/m^2/4h, Mean",3740 ng·h/mL
same,PRI-724 Cmax,"140 mg/m^2/4h, Mean",1150 ng/mL
same,PRI-724 AUC 0-24h,"140 mg/m^2/4h, Median",3770 ng·h/mL
same,PRI-724 Cmax,"140 mg/m^2/4h, Median",1030 ng/mL
same,PRI-724 AUC 0-24h,"140 mg/m^2/4h, Min",2790 ng·h/mL
same,PRI-724 Cmax,"140 mg/m^2/4h, Min",888 ng/mL
same,PRI-724 Tmax,"140 mg/m^2/4h, Min",1 h
same,PRI-724 AUC 0-24h,"280 mg/m^2/4h, Max",7500 ng·h/mL
same,PRI-724 Cmax,"280 mg/m^2/4h, Max",2590 ng/mL
same,PRI-724 Tmax,"280 mg/m^2/4h, Max",4 h
same,PRI-724 AUC 0-24h,"280 mg/m^2/4h, Mean",5700 ng·h/mL
same,PRI-724 Cmax,"280 mg/m^2/4h, Mean",1710 ng/mL
same,PRI-724 AUC 0-24h,"280 mg/m^2/4h, Median",5960 ng·h/mL
same,PRI-724 Cmax,"280 mg/m^2/4h, Median",1780 ng/mL
same,PRI-724 AUC 0-24h,"280 mg/m^2/4h, Min",2650 ng·h/mL
same,PRI-724 Cmax,"280 mg/m^2/4h, Min",757 ng/mL
same,PRI-724 Tmax,"280 mg/m^2/4h, Min",1 h
same,PRI-724 AUC 0-24h,"380 mg/m^2/4h, Max",16000 ng·h/mL
same,PRI-724 Cmax,"380 mg/m^2/4h, Max",4730 ng/mL
same,PRI-724 Tmax,"380 mg/m^2/4h, Max",4 h
same,PRI-724 AUC 0-24h,"380 mg/m^2/4h, Mean",11800 ng·h/mL
same,PRI-724 Cmax,"380 mg/m^2/4h, Mean",3530 ng/mL
same,PRI-724 AUC 0-24h,"380 mg/m^2/4h, Median",11900 ng·h/mL
same,PRI-724 Cmax,"380 mg/m^2/4h, Median",3540 ng/mL
same,PRI-724 AUC 0-24h,"380 mg/m^2/4h, Min",7940 ng·h/mL
same,PRI-724 Cmax,"380 mg/m^2/4h, Min",2590 ng/mL
same,PRI-724 Tmax,"380 mg/m^2/4h, Min",1 h
